Experimental data from the RNAGym collection of RNA variant scans (doi:10.1126/science.aae0568).
Fewer inactive variants are shown than the library holds.

B1: tRNA (parent)
chain: GUUCCGUUGGCGUAAUGGUAACGCGUCUCCCUCCUAAGGAGAAGACUGCGGGUUCGAGUCCCGUACGGAACG

Variants of: B1
Experiment: yeast fitness relative to wild type (ratio to wild type); higher = fitter; tRNA-Arg(CCU), competitive growth, 37 C, YPD
Summary of the method: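 Amplicons of the tRNA-Arg(CCU) gene were sequenced, 100-nucleotide paired-end, from the start population and from each end population of a pooled yeast competition. The competition, in six parallel replicates, lasted 24 hours in YPD at 37°C. Fitness relative to wild type was calculated from changes in genotype frequencies. Genotypes had to have ≥ 100 starting reads, and estimates < 0.5 were set to 0.5.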

Row | Variant | yeast fitness
1 | GUUCGGUCGGCAUAAUGGUAACGCGUCUCCCUCCUAAGGAGAAGAUUGCGGGUUCGAGUCCCGUACGAAACG | ≤ 0.5
2 | GUUCGGCUGGCGUCAUGGUAACGCGUCUCCCUCCUAAGGAGAAGACUGCGCGUUCGAGUCCCGUACGGAACG | 0.697
3 | GUUCGGAUGGCGUAAUGGUAAUGCGUCUCACUCCUAAGGAGAAGACUGGGGGUUCGAGUCCGGUACGGAACG | ≤ 0.5
4 | GUUCGGAUGGCGUACUGGUAACGCGUCACCCUCCUAAGGAGAAGACUGCGGGUUCGAGUCCCGUACGGAACG | ≤ 0.5
5 | GUUCGGAUGGCGUAAUGGUCACGCGUCUCCCUCCUAAGGAGAAGACUGCGGGUUCGAGUCCCGUACGGAACG | 0.694
6 | GUUCGGUCGGGGUAAUGGUAACGCGUCUCCGUCCUAAGGAGAAGACUGCGGGUUCGAGUCCCGUACGGAACG | ≤ 0.5
7 | GUUCGGAUGGCGUAAUGGUAACGCGUAUACCUCCUAAGGAGAAGACUGCGGGUUCGAGUCCCGUACGGAACG | ≤ 0.5
8 | GUUCGGUCGGCGUCAUGGUAACGCGUCUACGUCCUAAGGAGAAGACUGCGGGUACGAGUCCCGUACGGAACG | ≤ 0.5
9 | GUUCGGCUGGCGUAAUGGUAACGCGUCUCCCUCCUAAGGAGAAGACUGUGGGUUCGAGUCCCGUACGGAACG | 0.524
10 | GUUCGGUCGGCGUAAUGGUAACGCGUCUCCCUCCUGAGGCGAAGACUGCGGGUUCGAGUCCCGUACGGAACG | 0.55
11 | GUUCGGUAGGCGUAAUGGUAACGCGUCUCCCUCCUAAGGAGAAGACUGCGGGUUCGAGUCCAGUACGGUACG | ≤ 0.5
12 | GUUCGGGUGGCGUAAUGGUAACGCGUCUCCCUCCUAAAGCGAAGACUGCGGGUUCAAGUUGCGUACGGAACG | ≤ 0.5
13 | GUUCGGUUGGCGUAAUGGUAACGCGUCUCCCUCCUAAGGAGAAGACUGCGGGUUCCAGUCCCGUACGGAACG | 0.662
14 | GUUCGGUUGGCGAAAUGGUAAGGCGUCUGCCUCCUAAGGUGAAGACUGCGGGUCCGAGUCGCGUACGGAACG | 0.588
15 | GUUCGGUCGGCGUAAUGGUAACGCGUCUCCCUCCUCAGGAGAUGACUGCGGGUUCGAGUCCCGUACGGAACG | ≤ 0.5
16 | GUUCGGCUGGCGUAAUGGUAACGGGUCUCCCUCCUAAGGAGACGACUGCGGGUUCGAGUCCCGUACGGAACG | 0.629
17 | GUUCGGUUGGCGUAAUGGUAACGCGUCUCCCUCCUAAGGAGAAGACUGCGGGUUCGAGUCCCGUACCGAACG | 0.99
18 | GUUCGGUUGGCGUAAUGGUAACGCGUCUCCCUCCUAAGGAGAAGACUGCGGGUUCGAGUCCCGUACAGAACG | 0.86
19 | GUUCGGUAGGCGUGAUGGUAACGCGUCUCCCUCCUAAGGAGAAGACUGCGGGUUCGAGUCCCGUACGGAACG | ≤ 0.5
20 | GUUCGGUCGGCGUAAUGGUAACGCGUCUCCCUCCUAAGGAGAAGACUCCGGGUUCGAGUCCCGUACGGAACG | ≤ 0.5
21 | GUUCGGAUGGCGUAAUGGUCACGCGUCUCCCUCCUAAGGAGAAGACUGCGGGUUCGAGUUCCGUACGGUACG | 0.546
22 | GUUCGGUCGGCGUAAUGGUAACGCGUCUCCCUCCUAAGGAGAAGACUGCGGGUUGGAGUCCCGUACGGAACG | ≤ 0.5
23 | GUUCGGUUGGCGUAAUGGUAACGCGUCUCCCUCCUAAGGAGAAGACUGCGGGUUCGACUCCCGUACGGAACG | 0.859
24 | GUUCGGUUGGCGUAAUGGUAACGCGUCUCCCUCCUAAGGAGAAGACUGCGGGUUCCAGUCCCGUCCGGAACG | 0.549
25 | GUUCGGUUGGCGUAAUGGUAACGCGUCUCCCUCCUAAGGAGAAGACUGCGGGUUCCAGUCCCGUUCGGAACG | ≤ 0.5

Row | Variant | yeast fitness
26 | GUUCGGUAGGCGUAAUGGUAACGCGUCUCCCUCCUAAGGACAAGACAGCGGGUUCGAGUCACGUACCGAACG | ≤ 0.5
27 | GUUCGGAUGGCGUAAUGGUAAUGCGUCUCACUCCUAAGGAGAAGACUGGGGGUUUGAGUCCCGUACGGAACG | 0.552
28 | GUUCGGCUGGCGUAAUGGUAACGCGUCUCCCUCCUAAGGAGAAGACUGCGGGUUCGAGUCCCGUACGGAACG | 0.787
29 | GUUCGGUGGGCGUGAUGGUAACGCGUCUCCCUCCUAAGGAGACGACUACGGGUUCGAGUCCCGUACGGAACG | 0.544
30 | GUUCGGUUGGCGUAAUGGUAACGCGUCUCCCUCCUAAGGAGAAGACUGCGGAUUCGAGUCCCGUGCGGAUCG | ≤ 0.5
31 | GUUCGGUCGGCGUAAUGGUACCGCGUCUCCCUUCUAAGGAGAAGACUGCGGGUUCGAGGCCCGUACGGAACG | ≤ 0.5
32 | GUUCGGUCGGCGUAAUGGUAACGCGUCUCUCUCCUAAGGAGAAGACUGCGGGUACGAGUCCCGUACGGAACG | ≤ 0.5
33 | GUUCGGUAGGCGUAAUGGUAACGCGUCUCCCUCCUAAGAAGAAGACUGCGGGUUCGAGUCCCGUACGGAACG | ≤ 0.5
34 | GUUCGGUCGGCGUAGUGCUAACGCGUCUCCCUCCUAAGGAGAAGACUGCGGGUUCGAGUCCCGUACGGAACG | ≤ 0.5
35 | GUUCGGUUGGCGUAAUGGUAACGCGUCUCCCUCCUAAGGAGAAGACUGCGGAUUCCAGUCCCGUACGGAACG | ≤ 0.5
36 | GUUCGGUAGGCGUAAUGGUAACGCGUCUCCCUCCUAAGAAGAAGACUGCGGGUUUGAGUCCCGUACGGACCG | 0.623
37 | GUUCGGUCGGCAUAAUGGUAACGCGUCACCCUCCUAAGGAGAAGACUGCGGGUUCGAGUCCCGUGCGGAACG | ≤ 0.5
38 | GUUCGGGUGGCGAAAUGGUAACGCGUCUCACUCCUAAGGAGACGACUGCGGGCUCGAGUCCCGUACGGAACG | 0.876
39 | GUUCGGCUGGCGUAAUGGUAACGCGUCUCUCUCCUAAGGAGAAGACUGCCGGUUCGAGUCCCGUACGGAACG | ≤ 0.5
40 | GUUCGGUCGGCGUAAUGGUAACGCGUCUCCCUCCUAAGGAGAAGACAGCGGGUUCGAGUCCCGUACGCAACG | ≤ 0.5
41 | GUUCGGUAGGCGUAAUGGUAACGCGUCUCCCUCCUAAGGAGAAGACUGCGGCAUCGAGUCCCGUACGGAACG | ≤ 0.5
42 | GUUCGGUUGGCGUAAUGGUAACGCGUCUCCCUCCUAAGGAGAAGACUGCGGGUUCAACUCCCGUACGGAACG | 0.756
43 | GUUCGGUUGGCGAAAUGGUAAGGCGUCUGCCUCCUAAGGUGAAGACUGCGGGUUCGAGUCCUGUACGGAACG | ≤ 0.5
44 | GUUCGGUUGGCGAAAUGGUAACGCGUCUCCCUCCUAAGGAGAAGACUGCGGGUUCGAGUCCCGUACGGAACG | 0.906
45 | GUUCGGCUGGCGUAAUGGUAACGCGGCUCCCUCCUAAGGAGAAGACUGCGGGUUCGAGUGCCGUACGGAACG | ≤ 0.5
46 | GUUCGGAUGGCGUAAUGGUCACGCGUCUCCGUCUUAAGGAGAAGACUGCGGGUUCGAGUCCAGUACGGAACG | ≤ 0.5
47 | GUUCGGUGGGGGUAAUGGUAACGCGUCUCCCUCCUAAGGAGAAGACUGAGGCUUCGAGUCCCGUACGGAACG | ≤ 0.5
48 | GUUCGGUUGGCGAAAUGGUGACGCGUCUCCCUCCAAAGGGGAAGACUGCGGGUUCGAGUCCCUUACGGAACG | ≤ 0.5
49 | GUUCGGCUGGGGUAAUGGUAACGCGUCUCCCUCCUAAGGAGAGGACUGCGGGUUCGAGUCCCGUUCGGAACG | ≤ 0.5
50 | GUUCGGUUGGCGAAAUGGUGACGCGUCUCCCUCCAAAGGGGAAGACUGCGGGUUCGAGUCCCGUACGGAACG | ≤ 0.5

Row | Variant | yeast fitness
51 | GUUCGGUCGGCGUAAUGGUAACGCGUGUCCCUGCAAAGGAGAAGACUGUGGGUUCGAGUCCCGUACGGAACG | ≤ 0.5
52 | GUUCGGCUGGCGUAAUGGUAACGCGUCUCCCUCCUAAGGAGAAGACUGCGGGUACGAGUCCCAUACGGAACG | ≤ 0.5
53 | GUUCGGGUGGCGUAAUGGUAACGCGUCUCCCUCCUUAGGAAAAGACUGGGGGUUCGAGUCCCGUACGGAACG | ≤ 0.5
54 | GUUCGGUCGGAGUAGUGAUAACGCGUCUCGCUCCUAAGGAGAAGACUGCGGGUUCGAGUCCCGUACGGAACG | ≤ 0.5
55 | GUUCGGUUGGCGUAAUGGUAACGCGUCUCCCUCCUAAGGAGAAGACUGCGGGUUCAAGUCCGGUACGGAACG | 0.543
56 | GUUCGGCUGGCGUAAUGGUAACGCGUCUCCCUCCUAAGGAGAAGUCUGCGGGUUGGAGUCCCGUACGGAACG | ≤ 0.5
57 | GUUCGGUCGCCGUAAUGGUAACGCGUCUCCCUCCUAAGGAGAAGACUGCGGAUUCGAGUCCCGUACGGAACG | ≤ 0.5
58 | GUUCGGUAGGCGUAAUGGUAACGCGUCCCCCUCCUAAGGAGAAGACUGCGAGUUCGAGUCCCGUACGGCACG | ≤ 0.5
59 | GUUCGGUUGGCGUAAUGGUAACGCGUCUCCCUCCUAAGGAGAAGACUGCGGGUUCGAGUCCCGUACGCAACG | 0.826
60 | GUUCGGUUGGCGUAAUGGUAACGCGUCUCCCUCCUAAGGAGAAGACUGCGGGUUCGAGUCCCGUACGAAACG | 0.716
61 | GUUCGGGUGGCGUAGUGGUAACGCGUCUCCCUCCUAAGGAGAAGACUGCGGGUUCGAGUCCCGUACGGAACG | ≤ 0.5
62 | GUUCGGUAGGCGUAAUGGUAACGCGUCUCCCUCCUUAGGAGGAGACUGCAGGUUCGGGUCCCGUACGGAACG | ≤ 0.5
63 | GUUCGGUUGGCGAAAUGGUAAGGCGUUUGCCUCCUAAGGUGAAGACUGCGGGUCCGAGUCGCGUACGGAACG | ≤ 0.5
64 | GUUCGGUCGGCGUAAUGGUAACGCGUCUCCCUCCUAAGGAGAAGACUGCGGGUUCGAGUACCAUACGGAACG | ≤ 0.5
65 | GUUCGGCUGGCGUUAUGGUAACGUGUCUCCCUCCUAAGGAGAAGAGUGCGGGUUCGAGUCCUGUAUGGAACG | ≤ 0.5
66 | GUUCGGUUGGCGUAAUGGUAACGCGUCUCCCUCCUAAGGAGAAGACUGCGGGUUCGAAUCCCGUACCGAACG | 0.687
67 | GUUCGGUGGGGGUAAUGGUAACGCGUCUCCCUCCUAAGGAGAAGACUGUGGGUUCGAGUCGCGUACGGAACG | ≤ 0.5
68 | GUUCGGGUGGCGUAAUGGUAACGCGUCUCCCUCCUAAGGAGAAGACUGCGGGUUCGAGUCUCGUACGGAACG | 0.649
69 | GUUCGGCAGGCGUAAUGGUAACGCGUCUCCCUCCUAAGGAGAAGACUGCGGGUUCGAGUCCCGUACGGAACG | 0.56
70 | GUUCGGCUGGGGUAAUGGUAACGCGUCUCCGUCCUAAGGAGAAGACUGCGGGUUCGAGUCCCGUACGGAACG | ≤ 0.5
71 | GUUCGGUAGGCGUAAUGGUAACGCGUCUACCUCCCAAGGAGAAGACUGCGGGUUCGAGUCCCGUACGGAACG | ≤ 0.5
72 | GUUCGGUGGGCGUAAUGGUAACGCGUCUCCCUCCUAAGGAGAAGACUGCGGGUUCGAGUCCCGUACGGAACG | 0.527
73 | GUUCGGUCGGCGUAAUGGUAACGCGUCUCCCUCCUAAGGAGAAGACUGCGGGUUCGAGUCCCGUACGGAACG | 0.843
74 | GUUCGGUCGGCGUAAUGGUAACGCGUCUCCCUCCUAAGGAGAAGACUGCGGGUUCAAGUCCCGUACGGAACG | 0.723
75 | GUUCGGUUGGCGUAAUGGUAACGCGUCUCCCUCCUAAGGAGAAGACUGCGGGUUCAAGGCCCGUACGGAACG | ≤ 0.5
